In ChEMBL document CHEMBL1671767, “Fusidic acid resistance determinants in Staphylococcus aureus clinical isolates” (2010):
≈ marks a conversion by molar mass, not a printed value.

Columns and labels:
Assay type in all cases: functional
[1] = system: Staphylococcus aureus; assay: Antibacterial activity against fusidic acid-resistant, methicillin-resistant Staphylococcus aureus after 16 to 20 hrs by CLSI agar dilution method
Method in brief: (§1)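 Clinical isolates collected at a Taiwanese teaching hospital, 2002–2007. Inoculum was made by direct colony suspension to 0.5 McFarland. 10^4 CFU/spot was applied by Steers replicator onto Mueller-Hinton agar containing fusidic acid at 0.03 to 128 μg/ml. Plates were incubated at 33 to 35°C for 16–20 h. S. aureus ATCC 29213 served as control. Resistance breakpoint was 2 μg/ml.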

[2] = system: Staphylococcus aureus; assay: Antibacterial activity against fusidic acid-resistant, methicillin-susceptible Staphylococcus aureus after 16 to 20 hrs by CLSI agar dilution method
Method in brief: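 Clinical isolates from a Taiwan teaching hospital, 2002–2007. CLSI agar dilution: colonies suspended directly to 0.5 McFarland, and 10^4 CFU/spot applied by Steers replicator to Mueller-Hinton agar containing fusidic acid at 0.03 to 128 μg/ml. Plates incubated 16 to 20 h at 33 to 35°C. S. aureus ATCC 29213 used as control; resistance breakpoint 2 μg/ml.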

[3] = system: Staphylococcus aureus; assay: Antibacterial activity against fusidic acid-resistant methicillin-resistant Staphylococcus aureus harboring P404L mutation in domain 3 of EF-G encoded by fusA gene after 16 to 20 hrs by CLSI agar dilution method; method in brief: as §1
[4] = system: Staphylococcus aureus; assay: Antibacterial activity against fusidic acid-resistant methicillin-susceptible Staphylococcus aureus harboring P404L mutation in domain 3 of EF-G encoded by fusA gene after 16 to 20 hrs by CLSI agar dilution method; method in brief: as §1
[5] = system: Staphylococcus aureus; assay: Antibacterial activity against Staphylococcus aureus harboring P406L mutation in domain 3 of EF-G encoded by fusA gene after 16 to 20 hrs by CLSI agar dilution method; method in brief: as §1
[6] = system: Staphylococcus aureus; assay: Antibacterial activity against fusidic acid-resistant Staphylococcus aureus harboring E444K mutation in domain 3 of EF-G encoded by fusA gene after 16 to 20 hrs by CLSI agar dilution method; method in brief: as §1
[7] = system: Staphylococcus aureus; assay: Antibacterial activity against Staphylococcus aureus harboring G451V mutation in domain 3 of EF-G encoded by fusA gene after 16 to 20 hrs by CLSI agar dilution method; method in brief: as §1
[8] = system: Staphylococcus aureus; assay: Antibacterial activity against Staphylococcus aureus harboring M453I mutation in domain 3 of EF-G encoded by fusA gene after 16 to 20 hrs by CLSI agar dilution method; method in brief: as §1
[9] = system: Staphylococcus aureus; assay: Antibacterial activity against fusidic acid-resistant Staphylococcus aureus harboring H457Q mutation in domain 3 of EF-G encoded by fusA gene after 16 to 20 hrs by CLSI agar dilution method; method in brief: as §1
[10] = system: Staphylococcus aureus; assay: Antibacterial activity against fusidic acid-resistant Staphylococcus aureus harboring H457Y mutation in domain 3 of EF-G encoded by fusA gene after 16 to 20 hrs by CLSI agar dilution method; method in brief: as §1
[11] = system: Staphylococcus aureus; assay: Antibacterial activity against fusidic acid-resistant Staphylococcus aureus harboring L461K mutation in domain 3 of EF-G encoded by fusA gene after 16 to 20 hrs by CLSI agar dilution method; method in brief: as §1
[12] = system: Staphylococcus aureus; assay: Antibacterial activity against Staphylococcus aureus harboring L461S mutation in domain 3 of EF-G encoded by fusA gene after 16 to 20 hrs by CLSI agar dilution method; method in brief: as §1
[13] = system: Staphylococcus aureus; assay: Antibacterial activity against methicillin-susceptible Staphylococcus aureus harboring P478S mutation in domain 3 of EF-G encoded by fusA gene after 16 to 20 hrs by CLSI agar dilution method; method in brief: as §1
[14] = system: Staphylococcus aureus; assay: Antibacterial activity against methicillin-susceptible Staphylococcus aureus harboring M651I mutation in domain 5 of EF-G encoded by fusA gene after 16 to 20 hrs by CLSI agar dilution method
Method in brief: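 Agar dilution per CLSI on Mueller-Hinton agar, fusidic acid 0.03 to 128 μg/ml. Inoculum from direct colony suspension adjusted to 0.5 McFarland, 104 CFU/spot applied by Steers replicator. Plates incubated 33 to 35°C for 16 to 20 h. S. aureus ATCC 29213 as control strain; resistance breakpoint 2 μg/ml.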

[15] = system: Staphylococcus aureus; assay: Antibacterial activity against fusidic acid-resistant Staphylococcus aureus harboring M16I in domain 1 and H457Y mutation in domain 3 of EF-G encoded by fusA gene after 16 to 20 hrs by CLSI agar dilution method; method in brief: as §1
[16] = system: Staphylococcus aureus; assay: Antibacterial activity against fusidic acid-resistant Staphylococcus aureus harboring A67T in domain 1 and H457Y mutation in domain 3 of EF-G encoded by fusA gene after 16 to 20 hrs by CLSI agar dilution method; method in brief: as §1
[17] = system: Staphylococcus aureus; assay: Antibacterial activity against fusidic acid-resistant Staphylococcus aureus harboring A70V in domain 1 and H457Y mutation in domain 3 of EF-G encoded by fusA gene after 16 to 20 hrs by CLSI agar dilution method; method in brief: as §1
[18] = system: Staphylococcus aureus; assay: Antibacterial activity against fusidic acid-resistant Staphylococcus aureus harboring A71V in domain 1 and P404L mutation in domain 3 of EF-G encoded by fusA gene after 16 to 20 hrs by CLSI agar dilution method; method in brief: as §1
[19] = system: Staphylococcus aureus; assay: Antibacterial activity against fusidic acid-resistant Staphylococcus aureus harboring R76C in domain 1 and H457Y mutation in domain 3 of EF-G encoded by fusA gene after 16 to 20 hrs by CLSI agar dilution method; method in brief: as §1
[20] = system: Staphylococcus aureus; assay: Antibacterial activity against fusidic acid-resistant Staphylococcus aureus harboring A376V in domain 2 and L456F mutation in domain 3 of EF-G encoded by fusA gene after 16 to 20 hrs by CLSI agar dilution method; method in brief: as §1
[21] = system: Staphylococcus aureus; assay: Antibacterial activity against fusidic acid-resistant Staphylococcus aureus harboring E444V and L461F mutations in domain 3 of EF-G encoded by fusA gene after 16 to 20 hrs by CLSI agar dilution method; method in brief: as §1
[22] = system: Staphylococcus aureus; assay: Antibacterial activity against fusidic acid-resistant Staphylococcus aureus harboring H457Q and L461F mutations in domain 3 of EF-G encoded by fusA gene after 16 to 20 hrs by CLSI agar dilution method; method in brief: as §1
[23] = system: Staphylococcus aureus; assay: Antibacterial activity against fusidic acid-resistant Staphylococcus aureus harboring H457Q and L461K mutations in domain 3 of EF-G encoded by fusA gene after 16 to 20 hrs by CLSI agar dilution method; method in brief: as §1
[24] = system: Staphylococcus aureus; assay: Antibacterial activity against Staphylococcus aureus harboring […] and C473S mutations in domain 3 of EF-G encoded by fusA gene after 16 to 20 hrs by CLSI agar dilution method; method in brief: as §1

With `CC(=O)O[C@H]1C[C@@]2(C)[C@@H](C[C@@H](O)[C@H]3[C@@]4(C)CC[C@@H](O)[C@@H](C)[C@@H]4CC[C@@]32C)/C1=C(\CCC=C(C)C)C(=O)O` [FUSIDIC ACID] the MIC50 [1] was 32 µg/mL (≈ 61.9 µM), the MIC90 [1] was over 128 µg/mL and the MIC50 [2] was 8 µg/mL (≈ 15.5 µM). It also gave an MIC90 [2] of 16 µg/mL (≈ 31 µM), an MIC [3] of 8 µg/mL (≈ 15.5 µM) and an MIC [4] of 16 µg/mL (≈ 31 µM). For the same compound, the MIC [5] was 16 µg/mL (≈ 31 µM), the MIC [6] was 16 µg/mL (≈ 31 µM) and the MIC [7] was 8 µg/mL (≈ 15.5 µM). For the same compound, the MIC [8] was 8 µg/mL (≈ 15.5 µM), the MIC [9] was 8 µg/mL (≈ 15.5 µM) and the MIC [10] was 128 µg/mL (≈ 248 µM). For the same compound, the MIC [11] was over 128 µg/mL, the MIC [12] was 4 µg/mL (≈ 7.74 µM) and the MIC [13] was 8 µg/mL (≈ 15.5 µM). For the same compound, the MIC [14] was 2 µg/mL (≈ 3.87 µM), the MIC [15] was 16 µg/mL (≈ 31 µM) and the MIC [16] was 128 µg/mL (≈ 248 µM). The MIC [17] was over 128 µg/mL, the MIC [18] was 8 µg/mL (≈ 15.5 µM) and the MIC [19] was over 128 µg/mL. The MIC [20] was 32 µg/mL (≈ 61.9 µM), the MIC [21] was 32 µg/mL (≈ 61.9 µM) and the MIC [22] was 128 µg/mL (≈ 248 µM). For the same compound, the MIC [23] was over 128 µg/mL and the MIC [24] was over 128 µg/mL.
